INS promoter act: TRM-6 insulin promoter activation; TRM-6 cells, insulin promoter eGFP reporter, imaging; plate-scaled: unstimulated 0, stimulated control 100; activation, % at 2 µM; 130,000 compounds, 0.81% hits; AID 1296;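 active means activation at 2 µM above a set limit, confirmed on inspection of the cell images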;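 further: share of cells whose green reporter signal exceeds an intensity cutoff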
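Material: Human fetal islet-derived TRM-6 cells with tamoxifen-inducible insulin promoter–eGFP reporter | Medium: Low-glucose (5.5 mM) medium with tamoxifen | Probe or stimulus: Tamoxifen inducer, 0.75 µM, in seeding medium | Schedule: Tamoxifen pre-incubation 15 h overnight, then compound exposure 48 h at 37 °C | Detection: High-content imaging of fixed cells with Hoechst nuclear stain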
Numbers without * were called inactive; [ ] = remark or other dose. The full list was thinned out, with hits kept by preference.

How did COc1ccc(NS(=O)(=O)c2ccc(NS(=O)(=O)c3ccc(C)cc3)cc2)nn1 do in these assays?
INS promoter act: -4

How did O=C1CC(C(=O)O)S/C(=N\NC(=O)c2ccc(F)cc2)N1 (stereo unspecified) do in these assays?
INS promoter act: 0

Results for COCCN1C(=O)/C(=C/c2ccc(N3CCCC3)cc2C)SC1=S ?
INS promoter act: 456*[fluoresces]

Results for Cc1ccc(OCC(=O)Nc2cc(S(=O)(=O)N3CCCCC3)ccc2C)c([N+](=O)[O-])n1 ?
INS promoter act: -10

Results for CC(=O)Nc1ccc(S(=O)(=O)Nc2nccc(/C=C/c3ccc(Cl)cc3)n2)cc1 ?
INS promoter act: -61

How did O=C(NCc1cccnc1)c1nc(-c2ccc(C(F)(F)F)cc2)no1 do in these assays?
INS promoter act: 300*

How did COc1ccc(-c2c(=O)n(OCc3ccccn3)c3ccccc3[n+]2[O-])cc1OC do in these assays?
INS promoter act: -10

How did Cc1ccc2nc(/C(C#N)=C\c3ccc(N4CCOCC4)o3)[nH]c2c1 do in these assays?
INS promoter act: 456*

How did Cc1ccc(NC(=O)CNc2ccc(OC(C)C)cc2)c(C)c1 do in these assays?
INS promoter act: -75

What do the screens show for `CN(C(=S)Nc1ccccc1)c1ccccc1`?
INS promoter act: -7

What do the screens show for `O=C(O)c1cc(S(=O)(=O)Nc2ccc3c(c2)OCCO3)c(Cl)cc1Cl`?
INS promoter act: 150*

Results for OCCN(Cc1ccccc1)Cc1ccc(F)c(F)c1 ?
INS promoter act: -9

How did CC(C)NC(=O)Cn1c(SCC(=O)c2ccc(F)cc2)nc2ccccc21 do in these assays?
INS promoter act: 224

Results for CC(=O)c1c(C(C)=O)c(C)n(-c2ccc(O)cc2)c1C ?
INS promoter act: -8

How did COc1ccccc1N1CCN(C(CNS(=O)(=O)c2ccccc2)c2cccnc2)CC1 (stereo unspecified) do in these assays?
INS promoter act: -10

How did Cc1ccc(S(=O)(=O)N2CCN(CC(=O)NC3CCCc4ccccc43)CC2)c(C)c1 (stereo unspecified) do in these assays?
INS promoter act: 0

How did CCCCn1c(NCCC)nc2c1c(=O)[nH]c(=O)n2C do in these assays?
INS promoter act: 0

How did O=C1N/C(=C/c2ccc(N3CCOCC3)cc2)C(=O)N1Cc1ccc(F)cc1 do in these assays?
INS promoter act: -8

What do the screens show for `O=C(CCc1ccc(Oc2cc([N+](=O)[O-])cc([N+](=O)[O-])c2)cc1)NC1CCCC1`?
INS promoter act: 3

What do the screens show for `COc1ccc(N(CC(=O)Nc2ccccc2C(=O)NCCc2ccccc2)S(C)(=O)=O)cc1OC`?
INS promoter act: 0

What do the screens show for `Cc1cccn2c(=O)c3cc(C(=O)NCCc4ccccc4)c(=N)n(CCCn4ccnc4)c3nc12`?
INS promoter act: -3

What do the screens show for `CCOC(=O)c1cnc(SCc2cccc3ccccc23)nc1N`?
INS promoter act: 0

How did Cc1cccc(NC(=O)CSc2nc3ccccc3o2)c1 do in these assays?
INS promoter act: -4

Results for COC(=O)c1cc(NC(=O)c2cccc(Cl)c2)c(=O)oc1/C=C/Nc1cc(C)cc(C)c1 ?
INS promoter act: 809*

Results for COc1ccc(CC(=O)n2nc(-c3ccccc3)nc2NCc2ccco2)cc1 ?
INS promoter act: 642*

How did O=S(=O)(NCc1ccco1)c1cccc(S(=O)(=O)N2CCOCC2)c1 do in these assays?
INS promoter act: 0

Results for COc1ccc(OC)c(/C=N/N(C)c2ccccc2)c1 ?
INS promoter act: 132*

What do the screens show for `Cn1c(=O)c(Oc2ccc(F)cc2)c(O)c2ccccc21`?
INS promoter act: -64

What do the screens show for `C=CCC1(NC(C)c2ccccc2)CCCCC1` (stereo unspecified)?
INS promoter act: -3

How did CCOC(=O)c1cc(NC(=O)N(CC)CC)c(C)nc1C do in these assays?
INS promoter act: 8

How did CCOC(=O)Cc1csc(NC(=O)C(C)(C)CC)n1 do in these assays?
INS promoter act: 9

What do the screens show for `COc1ccc(-c2cc(C(F)F)n3ncc(C(=O)N4CCN5CCCC5C4)c3n2)cc1` (stereo unspecified)?
INS promoter act: 8

How did COc1ccc(N(CC(=O)Nc2ccccc2SC)S(C)(=O)=O)cc1OC do in these assays?
INS promoter act: 614*

What do the screens show for `C(=N\N(Cc1ccccc1)c1ccccc1)/c1ccco1`?
INS promoter act: 10

Results for Cn1ccc(C(=O)OCC(=O)Nc2cccc3ccccc23)n1 ?
INS promoter act: -7

What do the screens show for `Cc1nn(CC(O)Cn2cnc3c2c(=O)n(C)c(=O)n3C)c(C)c1Br` (stereo unspecified)?
INS promoter act: -24

Results for Cc1nc2ccccn2c1C(=O)NCC(C)C ?
INS promoter act: 0

What do the screens show for `Cc1ccc(NC(=O)CN2CCCN(S(=O)(=O)c3ccc(Br)s3)CC2)cc1`?
INS promoter act: -4

What do the screens show for `Cc1ccnc2ccc(SC(F)(F)F)cc12`?
INS promoter act: 417*

What do the screens show for `CCn1nnc(-c2ccccc2NC(=O)c2cnccn2)n1`?
INS promoter act: 271

What do the screens show for `COc1cc(-c2nc3oc4ccccc4c(=O)c3c(=O)n2Cc2ccco2)cc(OC)c1OC`?
INS promoter act: 6

How did Cc1ccc(Sc2ncccc2COC(=O)Nc2ccccc2)cc1 do in these assays?
INS promoter act: 0

Results for CNc1nc(C)nc(-n2nc(C)cc2C)n1 ?
INS promoter act: 660*

What do the screens show for `Cc1cccc(NC(=O)CCSc2nnc(Cc3ccccc3)o2)c1`?
INS promoter act: 9

How did COc1cc(-c2nc(Cc3c(F)cccc3Cl)no2)cc(OC)c1OC do in these assays?
INS promoter act: -70

What do the screens show for `CCn1c(=O)cc(SCC(=O)Nc2cccc(C)n2)c2ccccc21`?
INS promoter act: -6

Results for CC1CCN(Cc2c(O)ccc3c2O/C(=C\c2ccco2)C3=O)CC1 ?
INS promoter act: 486*

What do the screens show for `O=C(Oc1ccc(C(=S)N2CCOCC2)cc1)c1ccccc1`?
INS promoter act: -6

Results for O=C(COC(=O)c1cccnc1Cl)c1ccccc1 ?
INS promoter act: 8

Results for CCCC(=O)NC(c1ccco1)c1c(O)ccc2ccccc12 (stereo unspecified) ?
INS promoter act: 133*

How did O=C(CN1CCCc2ccccc21)NCc1ccc2c(c1)OCO2 do in these assays?
INS promoter act: -9

What do the screens show for `CCOc1ncccc1C(=O)N1CCN(Cc2ccc3c(c2)OCO3)CC1`?
INS promoter act: 7

What do the screens show for `COc1ccc(NS(=O)(=O)c2cc(N/C(=N\S(=O)(=O)c3ccccc3)c3ccc(F)cc3)ccc2Cl)cc1`?
INS promoter act: 76*

Results for Cc1ccc(S(=O)(=O)c2c(C)cc(C)nc2Cl)cc1 ?
INS promoter act: 3

How did CCCCN(CCCC)Cc1ccc(C(=O)NNC(=O)Nc2ccc(F)cc2)o1 do in these assays?
INS promoter act: 0

How did COc1ccc(N2CCN(c3ccc(N4C(=O)CC(C)C4=O)cc3[N+](=O)[O-])CC2)cc1 (stereo unspecified) do in these assays?
INS promoter act: -77

What do the screens show for `COc1ccc(N2CCN(Cc3nc4ccccc4c(=O)[nH]3)CC2)cc1`?
INS promoter act: 579*

Results for O=C(CC1Sc2ccccc2NC1=O)c1ccc(Br)cc1 (stereo unspecified) ?
INS promoter act: 8

Results for O=C(NCCCN1CCCC1=O)C1CCN(S(=O)(=O)N2CCOCC2)CC1 ?
INS promoter act: 131

How did Cc1ccc(C)n1NC(=O)c1cccc(Cl)c1 do in these assays?
INS promoter act: -4

Compound activity deposited in PubChem BioAssay by Columbia University Molecular Screening Center.
